Published values pooled from the literature.
Cell line: HepG2
Read-out: cell growth or viability

Cc1ccc2nc(-c3ccc(Cl)c(Cl)c3)n(Cc3ccccc3)c2c1  IC50 (MTT): > 100 µM
O=C(N/N=C/c1cccn1CCN1CCCCC1)Nc1cc2c(Nc3ccc(F)c(Cl)c3)ncnc2cc1O[C@H]1CCOC1  IC50 (MTT; 72 h): 0.59 µM
COc1cccc(NC(=O)CN2C(=O)/C(=C/c3cccs3)SC2=S)c1  inhibition (MTT; 10 µM): 12.2%
CC(=O)Nc1cccc(-n2c(=O)n(C3CC3)c(=O)c3c(Nc4ccc(I)cc4F)n(C)c(=O)c(C)c32)c1  viability (resazurin; 50 nM, 72 h): 43.3%
COc1cc2ncnc(Nc3ccc(F)c(Cl)c3)c2cc1NC(=O)N/N=C/CN(C)C  IC50 (MTT; 72 h): 2.08 µM
CCn1cc(-c2nnc(-c3cccnc3)o2)c(=O)c2cc(F)c(N3CCC(C)CC3)cc21  EC50 (ATP luminescence; 48 h): > 40 µM
Cc1cc(=O)oc2ccc(-c3cc(-c4cccs4)nc(N)n3)c(O)c12  inhibition (MTT; 8 µg/mL, 72 h): 0%
COc1ccc(NC(=O)c2c(Nc3ccccc3)sc(C#N)c2NC(=O)CNc2ccc(OC)c(OC)c2)cc1  viability (SRB; 1 nM, 48 h): 100%
COc1ccc(-c2nc3ccccc3[nH]2)cc1O  IC50 (MTT; 48 h): 64.2 µM
COc1ccc(NC(=O)c2c(Nc3ccccc3)sc(C#N)c2NC(=O)CNc2ccc([N+](=O)[O-])cc2)cc1  viability (SRB; 1 nM, 48 h): 100%
CCn1cc(-c2nc(C)no2)c(=O)c2cc(F)c(N3CCCCCC3)cc21  EC50 (ATP luminescence; 48 h): > 40 µM
CCOC(=O)c1ccc(NC(=O)C2=C3C(=Nc4ccccc43)NC2=O)cc1  viability (MTT; 50 µM, 24 h): 42.7%
O=C(CN1C(=O)/C(=C/c2cccc(O)c2)SC1=S)Nc1ccccc1  inhibition (MTT; 10 µM): 5.11%
CCn1cc(C(N)=O)c(=O)c2cc(F)c(N3CCC(C)CC3)cc21  EC50 (ATP luminescence; 48 h): > 40 µM
CSc1ccc(-c2nc3ccccc3[nH]2)cc1  IC50 (MTT; 48 h): 40.1 µM
Cc1ccc(-c2cc(-c3ccc4oc(=O)cc(C)c4c3O)nc(N)n2)cc1  inhibition (MTT; 8 µg/mL, 72 h): 0%
CCOC(=O)c1ccc(-n2c(C)cc(C)c(C#N)c2=O)cc1  viability (MTT; 100 µM, 24 h): 36.4%
COc1ccc(NC(=O)c2c(Nc3ccccc3)sc(C(=O)NN=Cc3ccc(Cl)cc3)c2NC(C)=O)cc1  viability (SRB; 1 nM, 48 h): 100%
CCOC(=O)c1ccc(-n2c(C)cc(/C=C/c3ccc(OC)cc3)c(C#N)c2=O)cc1  viability (MTT; 3.125 µM, 24 h): 100%
COc1cccc(NC(=O)CN2C(=O)/C(=C/c3ccc(F)cc3)SC2=S)c1  inhibition (MTT; 10 µM): 10.2%
CCOc1cc(-c2nc3ccccc3[nH]2)ccc1O  IC50 (MTT; 48 h): 42.5 µM
Cc1cc(=O)oc2ccc(-c3cc(-c4ccc(Br)cc4)nc(N)n3)c(O)c12  inhibition (MTT; 128 µg/mL, 72 h): 20%
CCn1cc(-c2nc(C)no2)c(=O)c2cc(F)c(N3CCCC3)cc21  EC50 (ATP luminescence; 48 h): > 40 µM
CC(=O)Oc1ccc(/C=N/NC(=O)c2ccc(Nc3cc(C)nc4c(O)cccc34)cc2)cc1  inhibition (MTT; 20 µM): 56.7%
CCOC(=O)c1ccc(-n2c(-c3ccc(C)cc3)cc(-c3ccc(O)cc3)c(C#N)c2=O)cc1  viability (MTT; 3.125 µM, 24 h): 88%
Cc1cc(Nc2ccc(C(=O)N/N=C/c3ccncc3)cc2)c2cccc(O)c2n1  inhibition (MTT; 20 µM): 47.7%
Cc1ccc2nc(-c3cccc([N+](=O)[O-])c3)[nH]c2c1  IC50 (MTT; 48 h): 71.4 µM
CC(C)(CO)Cn1nc(-c2ccc3nc(OC4CC4)ccc3c2)c2c(N)ncnc21  GI50: > 10 µM
CCN(CC)CCCn1cccc1/C=N/NC(=O)Nc1cc2c(Nc3ccc(F)c(Cl)c3)ncnc2cc1O[C@H]1CCOC1  IC50 (MTT; 72 h): 0.71 µM
CCn1cc(-c2nc(C)no2)c(=O)c2cc(F)c(N3CCOCC3)cc21  EC50 (ATP luminescence; 48 h): > 40 µM
COc1ccc(NC(=O)c2c(Nc3ccccc3)sc(C#N)c2NC(=O)CNc2ccccc2)cc1  viability (SRB; 10 nM, 48 h): 90.3%
COc1ccc(-c2cc(-c3ccc4oc(=O)cc(C)c4c3O)nc(N)n2)cc1  inhibition (MTT; 32 µg/mL, 72 h): 15%
C=CCn1c(-c2ccc(OC)c(OC)c2)nc2ccccc21  IC50 (MTT): 53.8 µM
Cc1cc(=O)oc2ccc(-c3cc(-c4ccc(Cl)cc4)nc(N)n3)c(O)c12  inhibition (MTT; 128 µg/mL, 72 h): 87%
O=C(CN1C(=O)/C(=C/c2ccc(F)cc2)SC1=S)Nc1ccccc1  inhibition (MTT; 10 µM): 6.59%
CCOC(=O)c1ccc(-n2c(N)c(C#N)c(CC#N)c(C#N)c2=O)cc1  viability (MTT; 12.5 µM, 24 h): 63.6%
COc1ccc(C=NNC(=O)c2sc(Nc3ccccc3)c(C(=O)Nc3ccc(OC)cc3)c2NC(C)=O)cc1  viability (SRB; 0.1 µM, 48 h): 76.5%
C=CCn1c(-c2ccc(Cl)cc2)nc2ccc(C)cc21  IC50 (MTT): 38.8 µM
O=C(CN1C(=O)/C(=C/c2ccccc2F)SC1=S)Nc1ccccc1  inhibition (MTT; 10 µM): 7.65%
COc1ccc(NC(=O)c2c(Nc3ccccc3)sc(C#N)c2NC(=O)CNc2ccccc2[N+](=O)[O-])cc1  viability (SRB; 0.1 µM, 48 h): 88.3%
Clc1ccc(-c2nc3ccccc3n2Cc2ccccc2)cc1Cl  IC50 (MTT): 49.9 µM
COc1ccc(NC(=O)c2c(Nc3ccccc3)sc(C(=O)NN=Cc3cc(OC)c(OC)c(OC)c3)c2NC(C)=O)cc1  viability (SRB; 10 µM, 48 h): 42.9%
Cc1cc(=O)oc2ccc(-c3cc(-c4ccccc4)nc(N)n3)c(O)c12  inhibition (MTT; 8 µg/mL, 72 h): 0%
CCOC(=O)c1ccc(N2C(N)=C(C#N)C3(C(=O)Nc4ccccc43)C(C#N)=C2O)cc1 (stereo not shown)  viability (MTT; 6.25 µM, 24 h): 61.3%
COc1cccc(NC(=O)CN2C(=O)/C(=C/C3CC3)SC2=S)c1  inhibition (MTT; 10 µM): 12.1%
COc1ccc(NC(=O)c2c(Nc3ccccc3)sc(C(=O)NN=Cc3ccccc3)c2NC(C)=O)cc1  viability (SRB; 1 µM, 48 h): 72%
